Measured values from ChEMBL document CHEMBL1135666, “Adenosine 5'-O-(1-boranotriphosphate) derivatives as novel P2Y(1) receptor agonists” (J Med Chem, 2002).

Legend:
Bos taurus = species: Bos taurus; assay: Kinetic parameter Vmax value for Bovine spleen NTPDase1 hydrolysis.; assay type: ADME; conditions: cattle
How it was run: (§1)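 Semipurified bovine spleen particulate NTPDase1 (about 1 μg protein), preincubated 3 min at 37 °C in 8 mM CaCl2, 5 mM tetramisole, 50 mM imidazole, 50 mM Tris pH 7.5. The reaction was started with substrate at 10–100 μM and stopped after 7 min with malachite green to read Pi release. Apparent Km and Vmax came from a Woolf–Augustinson–Hofstee plot; assays were run in triplicate.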

NTPDase1 = assay: Kinetic parameter Km value for Bovine spleen NTPDase1 hydrolysis.; assay type: ADME, Bos taurus; conditions: cattle; how it was run: as §1
[1] = Half life was determined; assay type: ADME
How it was run: (§2)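 ³¹P NMR follow-up of hydrolysis at 37 °C. At pH 7.4 the diastereoisomeric mixture (tetrasodium salt) was held in Tris-HCl buffer and recorded for 3 weeks at 1–3 day intervals; hydrolysis came from Pγ (−7.5 ppm) versus inorganic phosphate (1.7 ppm) integrals. At pH 1.4 the sample was in KCl/HCl buffer with D2O, recorded for 17 h every 0.5 h; Pβ intensity versus time was fit to pseudo-first-order kinetics.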

[2] = Hydrolysis rate constant was determined; assay type: ADME; how it was run: as §2
P2Y purinoceptor 1 = P2Y purinoceptor 1 (Rattus norvegicus, UniProt P49651); assay: Agonists activity was evaluated by release of [Ca2+] release of HEK 293 cells stably transfected with rat-brain P2Y purinoceptor 1 (P2Y1-R); assay type: functional, cell-based, HEK293
How it was run: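 HEK293 cells stably expressing rat brain P2Y1 receptor, grown on coverslips, loaded 30 min with 2 μM Fura 2-AM in HEPES-buffered saline pH 7.4. Continuous superfusion with 35 °C HBS containing varying nucleotide concentrations. Single-cell fluorescence at 340/380 nm excitation, 500 nm emission. EC50 from concentration–response of ΔF340/F380, averaged over 60–100 cells; at least three separate experiments; ATP as reference.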

Half life was determined = conditions: pH 1.4, 37 °C

Sequence of P2Y purinoceptor 1 (P49651 whole entry, the tested form may be a part): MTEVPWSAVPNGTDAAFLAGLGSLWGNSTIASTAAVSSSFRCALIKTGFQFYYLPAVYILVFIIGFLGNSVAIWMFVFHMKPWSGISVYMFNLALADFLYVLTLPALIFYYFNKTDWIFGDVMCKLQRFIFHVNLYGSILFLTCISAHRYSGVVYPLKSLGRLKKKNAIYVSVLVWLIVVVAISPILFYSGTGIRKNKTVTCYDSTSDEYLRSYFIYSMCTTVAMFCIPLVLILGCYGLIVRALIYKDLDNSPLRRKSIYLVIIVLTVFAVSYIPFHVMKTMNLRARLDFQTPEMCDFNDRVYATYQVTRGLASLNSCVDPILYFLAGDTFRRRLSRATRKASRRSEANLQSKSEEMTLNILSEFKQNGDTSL

Compound | Vmax (Bos taurus) [µmol/min/mg] | Km (NTPDase1) [µM] | half-life [1] [h] | Hydrolysis rate constant [2] [s⁻¹] | EC50 (P2Y purinoceptor 1) [nM] | half-life (Half life was determined) [h]
Nc1nc(Cl)nc2c1ncn2[C@@H]1O[C@H](COP(=O)([O-])OP(=O)([O-])OP(=O)([O-])[O-])[C@@H](O)[C@H]1O.[Na+].[Na+].[Na+].[Na+] | 1.9 | 12.9 | – | – | – | –
[BH3-]P(=O)(OC[C@H]1O[C@@H](n2cnc3c(N)nc(Cl)nc32)[C@H](O)[C@@H]1O)OP(=O)([O-])OP(=O)([O-])[O-].[Na+].[Na+].[Na+].[Na+] (stereo partly drawn) | 0.88 | 7.2 | 2.7 | 7.2e-05 | – | –
Nc1ncnc2c1ncn2[C@@H]1O[C@H](COP(=O)([O-])OP(=O)([O-])OP(=O)([O-])[O-])[C@@H](O)[C@H]1O.[Na+].[Na+].[Na+].[Na+] | 2.4 | 15.9 | – | – | – | –
[BH3-]P(=O)(OC[C@H]1O[C@@H](n2cnc3c(N)nc(SC)nc32)[C@H](O)[C@@H]1O)OP(=O)([O-])OP(=O)([O-])[O-].[Na+].[Na+].[Na+].[Na+] (stereo partly drawn) | 0.89 | 17.4 | – | – | 2.6 | 5.9

Next, values leading:

Vmax (Bos taurus) [µmol/min/mg] | Km (NTPDase1) [µM] | half-life [1] [h] | Hydrolysis rate constant [2] [s⁻¹] | EC50 (P2Y purinoceptor 1) [nM] | half-life (Half life was determined) [h] | Compound
1.9 | 62 | – | – | 1 | – | CSc1nc(N)c2ncn([C@@H]3O[C@H](COP(=O)([O-])OP(=O)([O-])OP(=O)([O-])[O-])[C@@H](O)[C@H]3O)c2n1.[Na+].[Na+].[Na+].[Na+]
0.78 | 13.8 | – | – | 200 | – | [BH3-]P(=O)(OC[C@H]1O[C@@H](n2cnc3c(N)ncnc32)[C@H](O)[C@@H]1O)OP(=O)([O-])OP(=O)([O-])[O-].[Na+].[Na+].[Na+].[Na+] (stereo partly drawn)
